Screening data from PubChem.
An excerpt weighted towards active compounds, which were near 3.1% of everything screened.
aDG glyco up – activators of alpha-DG glycosylation, primary screen, uHTS, Pro5-aDG cells, AlphaScreen; alpha-DG glycosylation AlphaScreen (IIH6); 0% Pro5, 100% B10-LARGE cell signal; activation, % at 10 µM; hit rate 0.22% among 360,000;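 active means activation of at least 8% versus controls, or a plate z-score of at least 8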;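 further: Pro5 are CHO cells carrying HIG-tagged alpha-DG that lacks glycosylation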
ADAM10 inh – human ADAM10 inhibitors, primary screen, biochemical, QFRET, HTS; recombinant ADAM10, EDANS/DABCYL FRET peptide cleavage, 3 h; Disintegrin and metalloproteinase domain-containing protein 10 (Homo sapiens), O14672; hit rate 0.62% among 370,000; inhibition, % at 7 µM; AID 720582, 2013;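 active means inhibition above a per-campaign cutoff equal to the mean of compounds falling between control-based bounds plus 3 SD, cut at about 20% in these data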;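 further: 0% = DMSO wells while the 100% control is not disclosed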
Target sequence (O14672 214-748 limits assumed): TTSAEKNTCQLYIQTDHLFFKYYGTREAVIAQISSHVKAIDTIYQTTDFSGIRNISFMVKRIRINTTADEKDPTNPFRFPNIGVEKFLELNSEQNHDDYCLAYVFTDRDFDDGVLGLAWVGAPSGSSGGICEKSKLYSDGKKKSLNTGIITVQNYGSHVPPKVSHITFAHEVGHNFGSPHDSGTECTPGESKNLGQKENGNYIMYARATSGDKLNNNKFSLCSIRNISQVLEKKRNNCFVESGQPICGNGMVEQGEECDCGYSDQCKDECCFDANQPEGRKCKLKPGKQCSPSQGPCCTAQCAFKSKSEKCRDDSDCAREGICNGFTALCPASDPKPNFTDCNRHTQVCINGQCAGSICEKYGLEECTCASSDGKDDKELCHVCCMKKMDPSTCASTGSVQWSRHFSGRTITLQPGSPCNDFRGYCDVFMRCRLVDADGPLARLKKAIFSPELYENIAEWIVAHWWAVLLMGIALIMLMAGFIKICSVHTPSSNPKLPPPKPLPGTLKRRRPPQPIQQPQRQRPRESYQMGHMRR
V-ATPase pHluor – regulators of yeast V-ATPase proton pumping, primary screen, pHLuorin cytosolic pH fluorescence; S. cerevisiae; response, % at 10 µM; AID 504577, 2011; hit rate 0.37% among 350,000; in the data active means response mostly above about 7.3%, no sharp cut-off; inactive means mostly below about 5.4%; further: actives read high
ADAM17 inh – ADAM17 inhibitors, primary screen, biochemical, QFRET. Disintegrin and metalloproteinase domain-containing protein 17 (Homo sapiens), P78536. recombinant ADAM17, EDANS/DABCYL FRET peptide cleavage. inhibition, % at 6.95 µM. hit rate 0.83% among 370,000. AID 720648, 2013;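 active means inhibition above the mean of compounds lying between control limits plus 3 SD, set per campaign, cut at about 8.5% in these data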;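 further: 0% = DMSO-only wells as the low control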
MPTP inh – mitochondrial permeability transition pore inhibitors, primary screen, biochemical, isolated mouse mitochondria, absorbance | Ca2+ swelling absorbance, 30 min | hit rate 1.4% among 360,000 | AID 602449, 2012 | inhibition, % at 10 µM;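 active means inhibition of 50% or more, scaled per plate between neutral and stimulator controls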;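 further: 0% = DMSO wells given calcium and 100% = 1 mM EGTA wells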
Lipid droplet – inhibitors of hepatocyte lipid droplet formation, primary screen, imaging, high-throughput imaging, BODIPY stain. AML12 mouse hepatocytes, oleate lipid droplets. inhibition, % at 6.5 µM. hit rate 0.4% among 240,000. AID 1656, 2009;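 active means lipid droplet intensity inhibited by at least 50%, with more than 500 cells counted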
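Assay system: AML12 hepatocytes (mouse) / Also added: 100 µM oleic acid challenge / Times: overnight treatment with compound plus oleate / Detection: high-content imaging of BODIPY-stained droplets and DAPI nuclei / Evaluation: % inhibition of lipid droplet signal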
ADAM10 confirm – human ADAM10 inhibitors, confirmation, biochemical, QFRET, triplicate. shares compounds with ADAM10 inh. ADAM10 QFRET peptide cleavage, EDANS fluorescence. inhibition, % at 6.95 µM. hit rate 1% among 2,100;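 active means inhibition above about 20% chosen separately for each screening run, limit read from the data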;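 further: 0% = DMSO wells and 100% = marimastat wells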
ADAM17 ctr – ADAM17 inhibitors, counter-screen for ADAM10 exosite inhibitor project, biochemical, QFRET, high throughput | shares compounds with ADAM10 inh | ADAM17 QFRET peptide cleavage, EDANS fluorescence | inhibition, % at 6.95 µM | hit rate 0.5% among 2,100;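 active means mean triplicate inhibition above the solvent-only control wells' mean plus 3 SD, cut at about 12% in these data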;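 further: 0% = DMSO wells and 100% = marimastat wells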
ADAM10 counter – ADAM10 inhibitors, counter-screen for ADAM17 exosite inhibitor project, biochemical, FRET, human ADAM10; shares compounds with ADAM17 inh; recombinant ADAM10, EDANS/DABCYL FRET peptide cleavage, 3 h; inhibition, % at 6.95 µM; hit rate 47% among 2,900; AID 743256, 2014;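 active means mean inhibition over the triplicate runs exceeds the activity threshold set in the earlier primary screen, cut at about 20% in these data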;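 further: 0% = DMSO wells and 100% = marimastat wells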
ADAM17 confirm – ADAM17 inhibitors, hit retest, confirmation, biochemical, QFRET peptide cleavage; inhibition, % at 6.95 µM; shares compounds with ADAM17 inh; hit rate 65% among 2,900; recombinant ADAM17, EDANS/DABCYL QFRET peptide cleavage;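 active means mean inhibition across replicates above the hit cutoff set in the primary screen, cut at about 8.5% in these data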;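 further: 0% = DMSO wells and 100% = marimastat wells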
* marks the source's active call; other numbers are inactive results; x = no result given.

SMILES	aDG glyco up	ADAM10 inh	V-ATPase pHluor	ADAM17 inh	MPTP inh	Lipid droplet	ADAM10 confirm	ADAM17 ctr	ADAM10 counter	ADAM17 confirm
COC(=O)[C@H](C(C)C)N(Cc1cn(Cc2ccccc2)nn1)S(=O)(=O)c1ccccc1Br	x	5	x	1	x	x	x	x	x	x
O=S(=O)(Nc1ccccc1)c1ccc(Oc2ncc(C(F)(F)F)cc2Cl)cc1	0	29*	-2	12*	38	-9	5	2	35*	19*
C#CCN1CC(N(C)CCOC(=O)c2ccc(C(C)(C)C)cc2)CS1(=O)=O (stereo unspecified)	x	2	x	-5	x	x	x	x	x	x
COC(=O)[C@]12C[C@H](CC(=O)NCCc3ccccc3OC)C(=O)N(Cc3cccc4ccccc34)C1=C[C@H](C(C)C)O[C@@H]2C1CC1	x	22*	x	11*	x	x	8	2	27*	17*
CC1(C(=O)NCc2cccc(C(F)(F)F)c2)CCN1Cc1cc2ccccc2o1 (stereo unspecified)	0	4	x	3	-1	x	x	x	x	x
CC(C)c1ccc(Nc2nc(NCc3ccco3)nc(N3CCOCC3)n2)cc1	0	31*	7	12*	4	x	7	2	23*	13*
COCOCCn1cc(CN2CCS(=O)(=O)N(Cc3ccc(-c4ccc(Cl)c(Cl)c4)cc3)C(C(C)C)C2=O)nn1 (stereo unspecified)	0	27*	2	9.1*	-2	x	8	3	28*	20*
O=C(CN1CCN(c2ccccc2O)CC1)Nc1cc(S(=O)(=O)N2CCCC2)ccc1Cl	0	29*	-2	8.9*	-1	x	7	3	13	11*
COc1cc2cc(C(=O)N3CCN(Cc4ccc5c(c4)OCO5)CC3)[nH]c2cc1OC	0	-159	-4	-48	1	-25	x	x	x	x
CC1C(=O)C(C)C(c2cc(Br)ccc2O)NC1c1cc(Br)ccc1O (stereo unspecified)	0	34*	3	15*	8	x	10	3	-257	-22
C[C@@H]1OC(C2CCCCC2)N(C)[C@H]2C[C@H]3c4[nH]c5cccc(-c6ccccc6)c5c4CCN3C[C@@H]12 (stereo partly specified)	x	-91	x	-25	x	x	x	x	x	x
Cc1ccc(C)c(N2CCN(S(=O)(=O)c3ccc4c(c3)NC(=O)CS4)CC2)c1	1	20*	1	12*	0	-18	8	2	34*	18*
CCCCCn1nnnc1C1(C)CCCC(=O)N1Cc1ccco1 (stereo unspecified)	x	-2	x	-4	x	x	x	x	x	x
COc1cc(/C=N/NC(=O)COc2cccc(F)c2)ccc1OS(=O)(=O)c1ccc(C)cc1	3	25*	-2	13*	28	-11	8	3	24*	16*
CC(=O)c1cccc(NC(=O)C2C(c3ccccc3)C2(Cl)Cl)c1 (stereo unspecified)	0	-2	-3	2	8	-1	x	x	x	x
Cn1c(/C(C#N)=C(\O)c2cccc(F)c2)nc2ccccc21	0	6	3	-5	0	-18	x	x	x	x
O=C(O)CNC(=O)C1(NC(=O)OCc2ccccc2)CCCC1	0	6	1	8.7*	-1	x	x	x	1	3
O=S(=O)(c1cccs1)N1CCC(CO)(Cc2ccc(Cl)cc2)CC1	0	17	-2	12*	-1	-15	x	x	1	8
O=C1C=C[C@H]2CC[C@@H](O)[C@@H]1[C@@H]2Sc1ccccc1	x	-1	x	-4	x	x	x	x	x	x
CN(CCO)c1ccc2c(c1)Oc1ccccc1CN(Cc1cn(Cc3ccc(F)cc3)nn1)S2(=O)=O	x	5	x	-3	x	x	x	x	x	x
CCOC(=O)C(=O)N1CCC(C(=O)NC2CCCc3ccccc32)CC1 (stereo unspecified)	x	-1	x	-2	x	x	x	x	x	x
Cc1cccc(NC(=S)N/N=C/c2ccc([N+](=O)[O-])s2)c1	2	26*	4	13*	6	x	8	4	23*	15*
Cc1cc(C(=O)COC(=O)c2ccc(O)cc2)c(C)n1CC1COc2ccccc2O1 (stereo unspecified)	1	26*	-4	20*	3	19	7	3	13	8
O=C(CCc1ccc(S(=O)(=O)N2CCOCC2)cc1)N1CCCC1	0	2	-2	-3	0	0	x	x	x	x
CCCCC[C@@H](C)N1C[C@H](COCc2ccccc2)Oc2cc(N3CCC[C@@H]3CO)ccc2S1(=O)=O	0	21*	x	8.7*	0	x	7	2	18	10*
O=C(Oc1ccc(OC(=O)c2ccco2)c(S(=O)(=O)c2ccc(Cl)cc2)c1)c1ccco1	0	26*	-29	8.8*	-1	20	4	2	20	9.7*
O=S(=O)(Nc1cccc2ccccc12)c1cccs1	0	2	0	-3	-1	0	x	x	x	x
COc1ccc(C2=Nc3ccccc3NC(=O)C2N(C(=O)c2ccnc3ccccc23)c2ccccc2)cc1 (stereo unspecified)	0	33*	x	17*	0	x	3	1	21*	15*
CN(C)c1ccc(-c2csc(C(O)c3ccccc3)n2)cc1 (stereo unspecified)	0	-2	x	1	0	x	x	x	x	x
CC(=O)c1cccc(NC(=O)C(OC(=O)c2ccccc2NS(=O)(=O)c2cccs2)c2ccccc2)c1 (stereo unspecified)	0	21*	2	10*	43	0	13	5	12	18*
